Measured values published in ChEMBL document CHEMBL3272149, “Synthesis and antibacterial activity of some derivatives of tolypomycinone. Relationship between structure and activity in ansamycins” (J Med Chem, 1977).
Values after ≈ are worked out from the molar mass of the structure shown. Active and inactive are the calls of the source. The calls are words filed in the database; no cut-off is given here.

Columns and labels:
[1] = Stability in simulated intestinal juice at pH 8.3; type: ADME; settings: simulated gi fluid
Method in brief: (§1)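 Compound dissolved in simulated gastric juice (pH 1.3) or simulated intestinal juice (pH 8.3). Samples were withdrawn at 1, 2 and 4 h and assayed for residual inhibitory activity against Staphylococcus.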

[2] = system: Staphylococcus aureus; test: Antibacterial activity against Staphylococcus aureus 209 P(FDA) assessed as inhibition of visible growth in simulated intestinal juice at pH 8.3 after 1 to 4 hrs by serial dilution method; type: functional, organism-based; method in brief: as §1
[3] = Stability in simulated gastric juice at pH 1.3; type: ADME; settings: simulated gi fluid; method in brief: as §1
[4] = system: Klebsiella pneumoniae; test: Antibacterial activity against Klebsiella pneumoniae Ottaviani assessed as inhibition of visible growth after 24 hrs by serial dilution method; type: functional
[5] = system: Escherichia coli; test: Antibacterial activity against Escherichia coli MC/35 assessed as inhibition of visible growth after 24 hrs by serial dilution method; type: functional; settings: MC/35, 24 h
[6] = system: Salmonella enterica subsp. enterica serovar Paratyphi B; test: Antibacterial activity against Salmonella paratyphi B 0248 K assessed as inhibition of visible growth after 24 hrs by serial dilution method; type: functional
Method in brief: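 Broth tube serial dilution in Brain Heart Infusion medium; inoculum 10^6 cells/mL; incubation 24 h at 35 °C; MIC taken as the lowest antibiotic concentration that prevented visible growth.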

[7] = system: Staphylococcus aureus; test: Antibacterial activity against Staphylococcus aureus 209 P(FDA) assessed as inhibition of visible growth in simulated gastric juice at pH 1.3 after 1 to 4 hrs by serial dilution method; type: functional, organism-based; method in brief: as §1
[8] = system: Staphylococcus aureus; test: Antibacterial activity against Staphylococcus aureus 209 P(FDA) assessed as inhibition of visible growth after 24 hrs by serial dilution method; type: functional

Row | SMILES | Stability [1] | inhibition [2] | Stability [3] | MIC [4] [µg/mL] | MIC [5] [µg/mL] | MIC [6] [µg/mL] | inhibition [7] | MIC [8] [µg/mL]
1 | CO[C@H]1/C=C/O[C@@]2(C)Oc3c(C)c(O)c4c(c3C2=O)C(=O)C(NCCN2CCOCC2)=C(NC(=O)/C(C)=C\C(=O)[C@@H]2C[C@@H]2[C@H](O)[C@@H](C)[C@@H](O)[C@@H](C)[C@H](OC(C)=O)[C@@H]1C)C4=O | Stable | Active | Stable | 50 (≈ 59.7 µM) | 12 (≈ 14.3 µM) | 12 (≈ 14.3 µM) | Active | < 0.005
2 | CNC1=C2NC(=O)/C(C)=C\C(=O)[C@@H]3C[C@@H]3[C@H](O)[C@@H](C)[C@@H](O)[C@@H](C)[C@H](OC(C)=O)[C@H](C)[C@@H](OC)/C=C/O[C@@]3(C)Oc4c(C)c(O)c(c(c4C3=O)C1=O)C2=O |  |  |  | 25 (≈ 33.8 µM) | 50 (≈ 67.7 µM) | 12 (≈ 16.2 µM) |  | 0.005 (≈ 0.00677 µM)
3 | CO[C@H]1/C=C/O[C@@]2(C)Oc3c(C)c(O)c4c(c3C2=O)C(=O)C(NCc2ccncc2)=C(NC(=O)/C(C)=C\C(=O)[C@@H]2C[C@@H]2[C@H](O)[C@@H](C)[C@@H](O)[C@@H](C)[C@H](OC(C)=O)[C@@H]1C)C4=O |  |  |  | 100 (≈ 123 µM) | 25 (≈ 30.6 µM) | 12 (≈ 14.7 µM) |  | 0.005 (≈ 0.00613 µM)
4 | CO[C@H]1/C=C/O[C@@]2(C)Oc3c(C)c(O)c4c(c3C2=O)C(=O)C(NCc2ccc(N(C)C)cc2)=C(NC(=O)/C(C)=C\C(=O)[C@@H]2C[C@@H]2[C@H](O)[C@@H](C)[C@@H](O)[C@@H](C)[C@H](OC(C)=O)[C@@H]1C)C4=O |  |  |  | 12 (≈ 14 µM) | 23 (≈ 26.8 µM) | 12 (≈ 14 µM) |  | < 0.005
5 | CO[C@H]1/C=C/O[C@@]2(C)Oc3c(C)c(O)c4c(c3C2=O)C(=O)C(NCCNc2ccc([N+](=O)[O-])cn2)=C(NC(=O)/C(C)=C\C(=O)[C@@H]2C[C@@H]2[C@H](O)[C@@H](C)[C@@H](O)[C@@H](C)[C@H](OC(C)=O)[C@@H]1C)C4=O |  |  |  | > 50 | > 50 | > 50 |  | < 0.025
